Experimental data taken from PMC9939367 (Acta Pharmaceutica Sinica. B, 2022).
Values joined by “and” are separate entries in the source; they are usually repeats but may differ in a detail not shown here. Identical values can stand only once.

Experiments:
male Wistar rats [1] = test: Paw pressure test; type: in vivo, rat; conditions: for maximal efficacy, paw pressure: single i.p.
male Wistar rats [2] = test: Tail-flick test; type: in vivo, rat; conditions: for maximal effect, tail flick: single i.p.
male Wistar rats [3] = test: Carrageenan-induced acute inflammatory pain, mechanical allodynia; type: in vivo, rat; conditions: for maximal effect, carrageenan mechanical allodynia: single i.p., ipsilateral paw
male Wistar rats [4] = test: MIA-induced osteoarthritis pain, acute treatment, mechanical allodynia; type: in vivo, rat; conditions: for maximal effect, MIA mechanical allodynia: single i.p., ipsilateral paw
male Wistar rats [5] = test: Spared nerve injury; type: in vivo, rat; conditions: for maximal effect, SNI mechanical allodynia: single i.p., ipsilateral paw
S1R = S1R (Rattus norvegicus, UniProt Q9R0C9); test: Brain S1R occupancy, ex vivo autoradiography with [3H]-; type: in vivo; conditions: morphine 10 mg/kg, oxycodone 3 mg/kg i.p., 30 min
[6] = test system: male ferrets (Mustela putorius furo); test: Proemetic response in ferrets; conditions: for nausea-like global score / emetic response (retching and vomiting, words): 4 h observation
human MOR [7] = biological target: T1, human MOR (Homo sapiens, UniProt P35372); type: cell-based
human MOR [8] = biological target: T1, human MOR; type: cell-based; remark: listed apart in the source
S1R (σ1R) = S1R (σ1R) (Cavia porcellus, UniProt Q60492); test: [3H]; type: binding; conditions: guinea pig brain membranes, 1 mmol/L DPH
male Wistar rats [9] = type: in vivo, rat; conditions: 3 mg/kg i.p.
Outline: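 Male Wistar rats received i.p. vehicle (0.5% hydroxypropyl methylcellulose) or test compound, dose groups n = 7–10. The read-out 20 min after dosing was paw-pressure PPT, tail-flick TFL, or von Frey PWT in carrageenan-, MIA- and SNI-induced pain models. Dose–response curves were fitted to a four-parameter logistic (variable slope) by least-squares non-linear fitting. Efficacy at 3 mg/kg i.p. was calculated from each model's curve.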

male Wistar rats [10] = test: Intestinal transit inhibition; type: in vivo, rat
male Wistar rats [11] = test: Whole body plethysmography; type: in vivo, rat
[12] = Plasma and brain pharmacokinetics, 3 mg/kg i.p. single dose; type: in vivo; conditions: rat
Outline: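 Male Wistar rats got a single 3 mg/kg i.p. dose: 48 rats, 8 sampling points, 6 per point. Blood went into heparinized tubes and was centrifuged 4 °C, 3700 × g, 10 min. Brains were homogenized in DPBS (1:5 w/w). After acetonitrile protein precipitation, LC–MS/MS quantified drug (LOQ 1 ng/mL plasma, 2 ng/g brain). AUC, Cmax, Tmax and t1/2 came from non-compartmental analysis. Brain-to-plasma ratio = AUC brain/AUC plasma.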

[13] = Plasma levels in the MIA study, repeated b.i.d. s.c. dosing; type: in vivo, rat
Outline: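 MIA-injected male Wistar rats (n = 5/group) received 0.5, 1.5 or 3 mg/kg s.c. b.i.d. for 28 days, starting 14 days post-MIA. Caudal-vein blood was drawn on Day 1 (first dose) and Day 28 (last dose), 35–40 min post-dose, right after von Frey testing. Samples went into K2-EDTA tubes and were spun 4 °C, 3700 × g, 10 min. Acetonitrile precipitation preceded LC–MS/MS (LOQ 1 ng/mL). Values are mean ± SEM.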

[14] = Plasma pharmacokinetics in ferrets, single i.p. dose; type: in vivo, ferret
Outline: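 Male ferrets received a single i.p. dose of 0.5 or 1 mg/kg. Serial blood was drawn via carotid catheter at predose, 5, 15, 30 min and 1, 2, 4, 7, 24 h. Samples went into heparinized tubes and were spun 4 °C, 3700 × g, 10 min. Plasma was acetonitrile-precipitated and measured by LC–MS/MS (LOQ 1 ng/mL). AUC and Cmax came from non-compartmental analysis.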

MOR = MOR (Rattus norvegicus, UniProt P33535); test: Brain MOR occupancy, ex vivo autoradiography with [3H]-DAMGO; type: in vivo; conditions: ip, read-out: MOR occupancy, average, 3 mg/kg i.p.
human MOR [15] = conditions: read-out: In vitro binding affinity (Ki), MOR; cited from earlier work
human S1R = conditions: read-out: In vitro binding affinity (Ki), S1R; cited from earlier work
[16] = more than 180 targets; cited from earlier work
mice = conditions: repeated b.i.d. administration for 10 days in mice; cited from earlier work

T1 sequence (P35372 whole entry): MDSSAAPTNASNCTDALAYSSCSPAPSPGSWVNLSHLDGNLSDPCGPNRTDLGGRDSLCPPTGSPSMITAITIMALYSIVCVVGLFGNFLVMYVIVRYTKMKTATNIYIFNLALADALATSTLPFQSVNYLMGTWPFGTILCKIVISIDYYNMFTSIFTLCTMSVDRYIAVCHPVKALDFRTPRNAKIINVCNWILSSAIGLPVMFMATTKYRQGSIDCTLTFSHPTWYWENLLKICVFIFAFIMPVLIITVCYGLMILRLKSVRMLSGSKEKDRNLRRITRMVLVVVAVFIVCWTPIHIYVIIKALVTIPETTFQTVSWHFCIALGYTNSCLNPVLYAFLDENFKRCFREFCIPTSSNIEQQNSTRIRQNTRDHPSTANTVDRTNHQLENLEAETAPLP
S1R (σ1R), sequence (Q60492 whole entry): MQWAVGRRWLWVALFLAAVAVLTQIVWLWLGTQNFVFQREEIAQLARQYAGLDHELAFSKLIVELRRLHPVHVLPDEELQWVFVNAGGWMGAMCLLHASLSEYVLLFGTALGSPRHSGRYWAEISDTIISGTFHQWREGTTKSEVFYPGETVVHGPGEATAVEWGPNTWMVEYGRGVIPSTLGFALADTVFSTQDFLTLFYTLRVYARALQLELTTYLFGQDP
S1R, sequence (Q9R0C9 whole entry): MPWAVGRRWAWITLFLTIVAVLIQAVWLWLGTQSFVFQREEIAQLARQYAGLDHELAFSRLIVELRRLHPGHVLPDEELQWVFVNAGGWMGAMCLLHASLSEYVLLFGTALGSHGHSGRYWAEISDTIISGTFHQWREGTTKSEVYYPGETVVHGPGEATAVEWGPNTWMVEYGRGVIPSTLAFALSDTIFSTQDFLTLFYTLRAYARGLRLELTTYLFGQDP
MOR, sequence (P33535 whole entry): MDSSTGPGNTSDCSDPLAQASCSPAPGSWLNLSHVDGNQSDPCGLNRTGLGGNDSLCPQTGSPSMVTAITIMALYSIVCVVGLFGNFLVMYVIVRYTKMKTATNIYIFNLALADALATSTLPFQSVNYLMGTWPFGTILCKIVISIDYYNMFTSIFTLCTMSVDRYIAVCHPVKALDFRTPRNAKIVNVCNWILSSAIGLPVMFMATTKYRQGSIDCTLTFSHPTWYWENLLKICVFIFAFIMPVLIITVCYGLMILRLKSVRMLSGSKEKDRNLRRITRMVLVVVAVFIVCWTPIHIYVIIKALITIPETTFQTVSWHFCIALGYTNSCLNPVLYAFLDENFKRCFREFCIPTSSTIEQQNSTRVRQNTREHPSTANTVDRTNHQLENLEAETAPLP

With `CN1CC[C@]23c4c5ccc(O)c4O[C@H]2[C@@H](O)C=C[C@H]3[C@H]1C5` [morphine, Morphine, reference compound] the “maximal efficacy, paw pressure” value (male Wistar rats [1]) was at least 80%, the “maximal effect, tail flick” value (male Wistar rats [2]) was at least 95% and the “maximal effect, carrageenan mechanical allodynia” value (male Wistar rats [3]) was at least 80%. For the same compound, the “maximal effect, MIA mechanical allodynia” value (male Wistar rats [4]) was at least 95%, the “maximal effect, SNI mechanical allodynia” value (male Wistar rats [5]) was 82.2 ± 11.1% and the “effect on [3H]-(+)-pentazocine specific binding in rat cortex and striatum” value (S1R) was “neither morphine nor oxycodone had a significant effect”. For the same compound, the nausea-like global score ([6]; 0.5 mg/kg s.c.) was about 12, the retches ([6]; 0.5 mg/kg s.c., 4 h period) was 2.17 ± 0.60 and the vomits ([6]; 0.5 mg/kg s.c., 4 h period) was 1.17 ± 0.65.

In the case of `CCN1CC2(CCN(CCc3cc(F)ccc3F)CC2)O[C@H](C)C1=O` [WLB-73502, (R)-9-(2,5-difluorophenethyl)-4-ethyl-2-methyl-1-oxa-4,9-diazaspiro[5.5]undecan-3-one], the “cAMP lgτ (operational efficacy, G-protein pathway)” value (human MOR [7]) is reported as 1.58, the “effect on β-arrestin-2 recruitment” value (human MOR [8]) is reported as “no effect” and the “Ki without DPH/Ki with DPH” value (S1R (σ1R)) is reported as 0.9. For the same compound, the “potency relative to morphine, paw pressure” value (male Wistar rats [1]; more potent than morphine) was ~4 fold and 3 fold, the “maximal efficacy, paw pressure” value (male Wistar rats [1]) was at least 80% and the “potency relative to morphine, tail flick” value (male Wistar rats [2]; more potent than morphine) was about 4 fold. For the same compound, the “maximal effect, tail flick” value (male Wistar rats [2]) was at least 95%, the “potency relative to morphine, carrageenan” value (male Wistar rats [3]; more potent than morphine) was 2 fold and the “maximal effect, carrageenan mechanical allodynia” value (male Wistar rats [3]) was at least 80%. The “potency relative to morphine, MIA” value (male Wistar rats [4]; more potent than morphine) was 2 fold, the “maximal effect, MIA mechanical allodynia” value (male Wistar rats [4]) was at least 95% and the “potency relative to morphine, SNI” value (male Wistar rats [5]; more potent than morphine) was 8 fold. For the same compound, the “potency relative to oxycodone, SNI” value (male Wistar rats [5]; more potent than oxycodone) was 3 fold, the “maximal effect, SNI mechanical allodynia” value (male Wistar rats [5]) was 91.2 ± 5.9% and the “Antinociceptive efficacy, average of the pain models” value (male Wistar rats [9]) was 75%. The intestinal transit inhibition (male Wistar rats [10]; 2.5 mg/kg i.p.) was “did not significantly inhibit”, the intestinal transit inhibition (male Wistar rats [10]; 5 mg/kg i.p.) was “did not significantly inhibit” and the intestinal transit inhibition (male Wistar rats [10]; 10 mg/kg i.p.) was 19%. For the same compound, the intestinal transit inhibition (male Wistar rats [10]; 20 mg/kg i.p.) was 59%, the “minute volume (MV) inhibition” value (male Wistar rats [11]; 1.25 mg/kg i.p.) was “did not significantly change MV” and the “minute volume (MV) inhibition” value (male Wistar rats [11]; 5 mg/kg i.p.) was “did not significantly change MV”. The “minute volume (MV) inhibition” value (male Wistar rats [11]; 10 mg/kg i.p.) was about 30%, the “minute volume (MV) inhibition” value (male Wistar rats [11]; 20 mg/kg i.p.) was about 30% and the “Brain-to-plasma ratio (AUC brain/AUC plasma)” value ([12]; 3 mg/kg i.p.) was 2.57. The Cmax ([12]; Wistar, brain, ip, 3 mg/kg) was 982 ± 191 ng/g, the Tmax ([12]; Wistar, brain, ip, 3 mg/kg, 3 mg/kg i.p.) was 4.8 min and the half-life ([12]; Wistar, brain, ip, 3 mg/kg, t1/2, brain, 3 mg/kg i.p.) was 20.4 min. For the same compound, the AUC(0-inf) ([12]; Wistar, plasma, ip, 3 mg/kg) was 136 ± 15 ng·h/mL, the Cmax ([12]; Wistar, plasma, ip, 3 mg/kg) was 441 ± 73 ng/mL and the Tmax ([12]; Wistar, plasma, ip, 3 mg/kg, 3 mg/kg i.p.) was 4.8 min. The Tmax ([12]; Wistar, plasma, ip, 3 mg/kg, 3 mg/kg i.p., first sampling time) was 5 min, the “AUC0–∞” value ([12]; brain, 3 mg/kg i.p.) was 350 ± 40 (ng·h/g) and the Plasma concentration ([13]; 0.5 mg/kg s.c. b.i.d., Day 28, 35–40 min after administration) was 82 ± 3.2 ng/mL. It also gave a Plasma concentration ([13]; 0.5 mg/kg s.c., Day 1, 35–40 min after administration) of 47.3 ± 3.8 ng/mL, a Plasma concentration ([13]; 1.5 mg/kg s.c. b.i.d., Day 28, 35–40 min after administration) of 283.7 ± 10.4 ng/mL and a Plasma concentration ([13]; 1.5 mg/kg s.c., Day 1, 35–40 min after administration) of 174.9 ± 7.4 ng/mL. The Plasma concentration ([13]; 3 mg/kg s.c. b.i.d., Day 28, 35–40 min after administration) was 550.6 ± 33.8 ng/mL, the Plasma concentration ([13]; 3 mg/kg s.c., Day 1, 35–40 min after administration) was 361 ± 24.7 ng/mL and the AUC(0-inf) ([14]; ferret, plasma, ip, 1 mg/kg) was 2460 ± 625 ng·h/mL. For the same compound, the Cmax ([14]; ferret, plasma, ip, 1 mg/kg) was 620 ± 98 ng/mL, the “AUC in ferrets at 1 mg/kg relative to rats at 3 mg/kg” value ([14]; higher in ferrets) was 18 fold and the receptor occupancy at 3 mg/kg (MOR) was 50%. For the same compound, the Ki (human MOR [15]) was 64 nM, the Ki (human S1R) was 118 nM and the “selectivity against target panel” value [16] was “selective”. For the same compound, the “naloxone-precipitated withdrawal signs” value (mice) was “not detected”, the “emetic response (retching and vomiting, words)” value ([6]; 0.5 mg/kg i.p.) was “did not induce any emetic response” and the nausea-like global score ([6]; 0.5 mg/kg i.p.) was about 2. For the same compound, the “emetic response (retching and vomiting, words)” value ([6]; 1 mg/kg i.p.) was “did not induce any emetic response” and the nausea-like global score ([6]; 1 mg/kg i.p.) was about 4.

For `COc1ccc2c3c1O[C@H]1C(=O)CC[C@@]4(O)[C@@H](C2)N(C)CC[C@]314` [oxycodone, reference compound], the “β-Arrestin lgτ” value (human MOR [8]) was −0.28, the “maximal efficacy, paw pressure” value (male Wistar rats [1]) was at least 80% and the “maximal effect, tail flick” value (male Wistar rats [2]) was at least 95%. For the same compound, the “maximal effect, carrageenan mechanical allodynia” value (male Wistar rats [3]) was at least 80%, the “maximal effect, MIA mechanical allodynia” value (male Wistar rats [4]) was at least 95% and the “maximal effect, SNI mechanical allodynia” value (male Wistar rats [5]) was 74.9 ± 7.5%. The intestinal transit inhibition (male Wistar rats [10]; 2.5 mg/kg i.p.) was “no effect”, the intestinal transit inhibition (male Wistar rats [10]; 5 mg/kg i.p.) was 72% and the intestinal transit inhibition (male Wistar rats [10]; 10 mg/kg i.p.) was 93%. For the same compound, the “minute volume (MV) inhibition” value (male Wistar rats [11]; 1.25 mg/kg i.p.) was “did not significantly modify MV”, the “minute volume (MV) inhibition” value (male Wistar rats [11]; 5 mg/kg i.p.) was 30% and the “minute volume (MV) inhibition” value (male Wistar rats [11]; 10 mg/kg i.p.) was 50%.

In the case of `COc1ccc2c(c1)[C@]13CCCC[C@@H]1[C@H](C2)N(C)CC3` [dextromethorphan, Dextromethorphan, reference compound], the “Ki without DPH/Ki with DPH” value (S1R (σ1R)) is reported as 9.0.
